Assay results reported in ChEMBL document CHEMBL1140412, “F-18 stilbenes as PET imaging agents for detecting beta-amyloid plaques in the brain” (J Med Chem, 2005).
Values belong to the compound of their own block, whether it stands above or below them.

Tests used:
[1] = Biodistribution in ICR mouse bone 1 hr after iv injection of [18F]-compound in 0.1% bovine serum albumin solution, n = 3; type: ADME, organism-based, Bone element; settings: in vivo
Summary of the method: (§1)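 Male ICR mice (22-25 g) under isoflurane anesthesia received 0.15 mL of 0.1% BSA solution containing 5-10 μCi [¹⁸F]tracer by tail-vein injection; n = 3 per time point. Killed by cervical dislocation, organs removed, weighed and gamma-counted. %dose/g derived from sample counts vs. diluted initial dose; blood total activity assumed as 7% of body weight. Mean ± SD.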

[2] = Biodistribution in ICR mouse bone 2 hr after iv injection of [18F]-compound in 0.1% bovine serum albumin solution, n = 3; type: ADME, organism-based, Bone element; settings: in vivo; summary of the method: as §1
[3] = Biodistribution in ICR mouse lung 1 hr after iv injection of [18F]-compound in 0.1% bovine serum albumin solution, n = 3; type: ADME, organism-based; settings: in vivo; summary of the method: as §1
[4] = Biodistribution in ICR mouse lung 2 hr after iv injection of [18F]-compound in 0.1% bovine serum albumin solution, n = 3; type: ADME, organism-based; settings: in vivo; summary of the method: as §1
[5] = Biodistribution in ICR mouse skin 1 hr after iv injection of [18F]-compound in 0.1% bovine serum albumin solution, n = 3; type: ADME, organism-based, Zone of skin; settings: in vivo; summary of the method: as §1
[6] = molecular target: Amyloid-beta precursor protein (Homo sapiens, UniProt P05067); assay: Inhibition constant for I-125-IMPY binding to amyloid plaques in Alzheimers disease brain homogenates; type: tissue-based
Summary of the method: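 Competition binding in pooled postmortem AD cortical homogenates (dissected gray/white matter, ~100 mg wet tissue/ml PBS pH 7.4; 20-50 μg per tube). [¹²⁵I]IMPY at 0.04-0.06 nM; inhibitors 10^-5-10^-10 M in PBS with 0.1% BSA. Nonspecific binding with 600 nM IMPY. Incubated 2 hr at 37°C, GF/B filtration, PBS washes, gamma counting. Ki from nonlinear regression.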

[7] = Biodistribution in ICR mouse skin 2 hr after iv injection of [18F]-compound in 0.1% bovine serum albumin solution, n = 3; type: ADME, organism-based, Zone of skin; settings: in vivo; summary of the method: as §1
[8] = Biodistribution in ICR mouse blood 1 hr after iv injection of [18F]-compound in 0.1% bovine serum albumin solution, n = 3; type: ADME, organism-based; settings: in vivo; summary of the method: as §1
[9] = Biodistribution in ICR mouse blood 2 hr after iv injection of [18F]-compound in 0.1% bovine serum albumin solution, n = 3; type: ADME, organism-based; settings: in vivo; summary of the method: as §1
[10] = Biodistribution in ICR mouse brain 1 hr after iv injection of [18F]-compound in 0.1% bovine serum albumin solution, n = 3; type: ADME, organism-based; settings: in vivo; summary of the method: as §1
[11] = Biodistribution in ICR mouse brain 2 hr after iv injection of [18F]-compound in 0.1% bovine serum albumin solution, n = 3; type: ADME, organism-based; settings: in vivo; summary of the method: as §1
[12] = Biodistribution in ICR mouse heart 1 hr after iv injection of [18F]-compound in 0.1% bovine serum albumin solution, n = 3; type: ADME, organism-based; settings: in vivo; summary of the method: as §1
[13] = Biodistribution in ICR mouse heart 2 hr after iv injection of [18F]-compound in 0.1% bovine serum albumin solution, n = 3; type: ADME, organism-based; settings: in vivo; summary of the method: as §1
[14] = Biodistribution in ICR mouse liver 1 hr after iv injection of [18F]-compound in 0.1% bovine serum albumin solution, n = 3; type: ADME, organism-based; settings: in vivo; summary of the method: as §1
[15] = Biodistribution in ICR mouse liver 2 hr after iv injection of [18F]-compound in 0.1% bovine serum albumin solution, n = 3; type: ADME, organism-based; settings: in vivo; summary of the method: as §1
[16] = Biodistribution in ICR mouse kidney 1 hr after iv injection of [18F]-compound in 0.1% bovine serum albumin solution, n = 3; type: ADME, organism-based; settings: in vivo; summary of the method: as §1
[17] = Biodistribution in ICR mouse kidney 2 hr after iv injection of [18F]-compound in 0.1% bovine serum albumin solution, n = 3; type: ADME, organism-based; settings: in vivo; summary of the method: as §1
[18] = Biodistribution in ICR mouse muscle 1 hr after iv injection of [18F]-compound in 0.1% bovine serum albumin solution, n = 3; type: ADME, organism-based, Muscle tissue; settings: in vivo; summary of the method: as §1
[19] = Biodistribution in ICR mouse muscle 2 hr after iv injection of [18F]-compound in 0.1% bovine serum albumin solution, n = 3; type: ADME, organism-based, Muscle tissue; settings: in vivo; summary of the method: as §1
[20] = Biodistribution in ICR mouse spleen 1 hr after iv injection of [18F]-compound in 0.1% bovine serum albumin solution, n = 3; type: ADME, organism-based; settings: in vivo; summary of the method: as §1
[21] = Biodistribution in ICR mouse spleen 2 hr after iv injection of [18F]-compound in 0.1% bovine serum albumin solution, n = 3; type: ADME, organism-based; settings: in vivo; summary of the method: as §1
[22] = Biodistribution in ICR mouse bone 2 min. after iv injection of [18F]-compound in 0.1% bovine serum albumin solution, n = 3; type: ADME, organism-based, Bone element; settings: in vivo; summary of the method: as §1
[23] = Biodistribution in ICR mouse lung 2 min. after iv injection of [18F]-compound in 0.1% bovine serum albumin solution, n = 3; type: ADME, organism-based; settings: in vivo; summary of the method: as §1
[24] = Biodistribution in ICR mouse skin 2 min. after iv injection of [18F]-compound in 0.1% bovine serum albumin solution, n = 3; type: ADME, organism-based, Zone of skin; settings: in vivo; summary of the method: as §1
[25] = Biodistribution in ICR mouse blood 2 min. after iv injection of [18F]-compound in 0.1% bovine serum albumin solution, n = 3; type: ADME, organism-based; settings: in vivo; summary of the method: as §1
[26] = Biodistribution in ICR mouse lung 30 min. after iv injection of [18F]-compound in 0.1% bovine serum albumin solution, n = 3; type: ADME, organism-based; settings: in vivo, 0.5 h; summary of the method: as §1
[27] = Biodistribution in ICR mouse skin 30 min. after iv injection of [18F]-compound in 0.1% bovine serum albumin solution, n = 3; type: ADME, organism-based, Zone of skin; settings: in vivo, 0.5 h; summary of the method: as §1
[28] = Biodistribution in ICR mouse blood 30 min. after iv injection of [18F]-compound in 0.1% bovine serum albumin solution, n = 3; type: ADME, organism-based; settings: in vivo, 0.5 h; summary of the method: as §1
[29] = Biodistribution in ICR mouse brain 30 min. after iv injection of [18F]-compound in 0.1% bovine serum albumin solution, n = 3; type: ADME, organism-based; settings: in vivo, 0.5 h; summary of the method: as §1
[30] = Biodistribution in ICR mouse heart 30 min. after iv injection of [18F]-compound in 0.1% bovine serum albumin solution, n = 3; type: ADME, organism-based; settings: in vivo, 0.5 h; summary of the method: as §1
[31] = Biodistribution in ICR mouse kidney 2 min. after iv injection of [18F]-compound in 0.1% bovine serum albumin solution, n = 3; type: ADME, organism-based; settings: in vivo; summary of the method: as §1
[32] = Biodistribution in ICR mouse liver 30 min. after iv injection of [18F]-compound in 0.1% bovine serum albumin solution, n = 3; type: ADME, organism-based; settings: in vivo, 0.5 h; summary of the method: as §1
[33] = Biodistribution in ICR mouse muscle 2 min. after iv injection of [18F]-compound in 0.1% bovine serum albumin solution, n = 3; type: ADME, organism-based, Muscle tissue; settings: in vivo; summary of the method: as §1
[34] = Biodistribution in ICR mouse spleen 2 min. after iv injection of [18F]-compound in 0.1% bovine serum albumin solution, n = 3; type: ADME, organism-based; settings: in vivo; summary of the method: as §1
[35] = Biodistribution in ICR mouse kidney 30 min. after iv injection of [18F]-compound in 0.1% bovine serum albumin solution, n = 3; type: ADME, organism-based; settings: in vivo, 0.5 h; summary of the method: as §1
[36] = Biodistribution in ICR mouse muscle 30 min. after iv injection of [18F]-compound in 0.1% bovine serum albumin solution, n = 3; type: ADME, organism-based, Muscle tissue; settings: in vivo, 0.5 h; summary of the method: as §1
[37] = Biodistribution in ICR mouse spleen 30 min. after iv injection of [18F]-compound in 0.1% bovine serum albumin solution, n = 3; type: ADME, organism-based; settings: in vivo, 0.5 h; summary of the method: as §1
[38] = Biodistribution in ICR mouse bone 30 min. after iv injection of [18F]-compound in 0.1% bovine serum albumin solution, n = 3; type: ADME, organism-based, Bone element; settings: in vivo, 0.5 h; summary of the method: as §1
[39] = Biodistribution in ICR mouse brain 2 min. after iv injection of [18F]-compound in 0.1% bovine serum albumin solution, n = 3; type: ADME, organism-based; settings: in vivo; summary of the method: as §1
[40] = Biodistribution in ICR mouse heart 2 min. after iv injection of [18F]-compound in 0.1% bovine serum albumin solution, n = 3; type: ADME, organism-based; settings: in vivo; summary of the method: as §1
[41] = Biodistribution in ICR mouse liver 2 min. after iv injection of [18F]-compound in 0.1% bovine serum albumin solution, n = 3; type: ADME, organism-based; settings: in vivo; summary of the method: as §1

Sequence of Amyloid-beta precursor protein (P05067 whole entry): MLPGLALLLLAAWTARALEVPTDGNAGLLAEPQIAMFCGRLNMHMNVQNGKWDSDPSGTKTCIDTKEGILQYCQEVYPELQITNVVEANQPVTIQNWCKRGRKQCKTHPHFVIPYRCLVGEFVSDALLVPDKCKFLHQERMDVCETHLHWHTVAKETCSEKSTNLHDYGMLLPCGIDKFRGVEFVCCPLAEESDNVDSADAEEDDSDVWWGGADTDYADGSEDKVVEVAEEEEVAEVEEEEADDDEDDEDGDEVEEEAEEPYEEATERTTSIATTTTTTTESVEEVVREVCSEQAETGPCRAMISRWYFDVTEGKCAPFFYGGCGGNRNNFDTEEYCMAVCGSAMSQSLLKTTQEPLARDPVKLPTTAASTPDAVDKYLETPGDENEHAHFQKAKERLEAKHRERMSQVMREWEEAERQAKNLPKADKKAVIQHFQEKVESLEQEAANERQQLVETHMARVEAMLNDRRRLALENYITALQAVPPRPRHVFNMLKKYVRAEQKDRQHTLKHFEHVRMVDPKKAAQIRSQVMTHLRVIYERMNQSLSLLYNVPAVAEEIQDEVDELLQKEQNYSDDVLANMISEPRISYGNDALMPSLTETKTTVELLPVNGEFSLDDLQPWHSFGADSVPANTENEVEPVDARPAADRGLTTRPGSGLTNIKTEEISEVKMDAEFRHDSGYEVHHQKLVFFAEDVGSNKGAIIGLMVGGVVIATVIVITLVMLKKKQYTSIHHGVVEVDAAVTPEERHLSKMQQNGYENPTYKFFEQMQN

- Biodistribution [1]: 6.5 %Dose/g
- Biodistribution [2]: 8.63 %Dose/g
- Biodistribution [3]: 5 %Dose/g
- Biodistribution [4]: 3.74 %Dose/g
- Biodistribution [5]: 1.65 %Dose/g
- Ki [6]: 15 nM
- Biodistribution [7]: 1 %Dose/g
- Biodistribution [8]: 1.51 %Dose/g
- Biodistribution [9]: 1.18 %Dose/g
- Biodistribution [10]: 2.97 %Dose/g
- Biodistribution [11]: 1.37 %Dose/g
- Biodistribution [12]: 1.45 %Dose/g
- Biodistribution [13]: 0.91 %Dose/g
- Biodistribution [14]: 13.46 %Dose/g
- Biodistribution [15]: 9.51 %Dose/g
- Biodistribution [16]: 2.97 %Dose/g
- Biodistribution [17]: 2.19 %Dose/g
- Biodistribution [18]: 1.22 %Dose/g
- Biodistribution [19]: 0.66 %Dose/g
- Biodistribution [20]: 1.24 %Dose/g
- Biodistribution [21]: 0.99 %Dose/g
- Biodistribution [22]: 1.57 %Dose/g
- Biodistribution [23]: 93.4 %Dose/g
- Biodistribution [24]: 0.67 %Dose/g
- Biodistribution [25]: 1.79 %Dose/g
- Biodistribution [26]: 12.93 %Dose/g
- Biodistribution [27]: 1.69 %Dose/g
- Biodistribution [28]: 1.65 %Dose/g
- Biodistribution [29]: 5.21 %Dose/g
- Biodistribution [30]: 2.76 %Dose/g
- Biodistribution [31]: 13.32 %Dose/g
- Biodistribution [32]: 14.65 %Dose/g
- Biodistribution [33]: 0.84 %Dose/g
- Biodistribution [34]: 4.43 %Dose/g
- Biodistribution [35]: 4.64 %Dose/g
- Biodistribution [36]: 1.53 %Dose/g
- Biodistribution [37]: 2.45 %Dose/g
- Biodistribution [38]: 2.06 %Dose/g
- Biodistribution [39]: 5.55 %Dose/g
- Biodistribution [40]: 10.43 %Dose/g
- Biodistribution [41]: 14.13 %Dose/g
Structure (SMILES): CN(C)c1ccc(/C=C/c2ccc(OCC(CO)C[18F])cc2)cc1 (stereo not given)

- Ki [6]: 95 nM
Structure (SMILES): Nc1ccc(/C=C/c2ccc(O)cc2)cc1

- Ki [6]: 150 nM
Structure (SMILES): Cc1ccc(S(=O)(=O)OCC(CO)COc2ccc(/C=C/c3ccc(N(C)C)cc3)cc2)cc1 (stereo not given)

- Ki [6]: 80 nM
Structure (SMILES): CN(C)c1ccc(/C=C/c2ccc(OCC(CO)Cc3ccc(Br)cc3)cc2)cc1 (stereo not given)

- Ki [6]: 38 nM
Structure (SMILES): CN(C)c1ccc(/C=C/c2ccc(OCC(CO)CO)cc2)cc1
